# Measured values from ChEMBL document CHEMBL2406980, “Non hemolytic short peptidomimetics as a new class of potent and broad-spectrum antimicrobial agents” (Bioorg Med Chem Lett, 2013).
# Activity calls are given as the source filed them. The calls are words filed in the database; no cut-off is given here. Where a SMILES comes first, the peptide text is derived from it.
# Columns and labels:
# Staphylococcus aureus [1] = test: Antibacterial activity against Staphylococcus aureus KCTC 1621 assessed as growth inhibition after 18 to 20 hrs by broth microdilution method; format: functional
# Outline: (§1)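 MIC by broth microdilution against a four-strain panel: E. coli and P. aeruginosa (Gram-negative), S. epidermidis and S. aureus (Gram-positive). Values are given in mass and molar units. Where no activity occurs at the top concentration, twice that maximum is used in the geometric-mean MIC calculation.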
# [2] = tested on: Staphylococcus epidermidis; test: Antibacterial activity against Staphylococcus epidermidis KCTC 1917 assessed as growth inhibition after 18 to 20 hrs by broth microdilution method; format: functional; outline: as §1
# Pseudomonas aeruginosa = test: Antibacterial activity against Pseudomonas aeruginosa KCTC 1637 assessed as growth inhibition after 18 to 20 hrs by broth microdilution method; format: functional; outline: as §1
# Escherichia coli [3] = test: Antibacterial activity against Escherichia coli KCTC 1682 assessed as growth inhibition after 18 to 20 hrs by broth microdilution method; format: functional; outline: as §1
# Staphylococcus aureus [4] = test: Antibacterial activity against Staphylococcus aureus KCTC 1621 assessed as obvious disruption of cellular structure at 10 X MIC after 1 hr by transmission electron microscopic analysis; format: functional, organism-based
# Outline: (§2)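 Peptide-treated E. coli and S. aureus are negatively stained and examined by transmission electron microscopy for cell rupture and release of internal material. Comparisons are made with untreated cells, with LL-37 as a positive lysis control.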
# Escherichia coli [5] = test: Antibacterial activity against Escherichia coli KCTC 1682 assessed as obvious disruption of cellular structure at 10 X MIC after 1 hr by transmission electron microscopic analysis; format: functional, organism-based; outline: as §2
# Staphylococcus aureus [6] = test: Antibacterial activity against methicillin-resistant Staphylococcus aureus CCARM 3095 assessed as growth inhibition after 18 to 20 hrs by broth microdilution method; format: functional
# Staphylococcus aureus [7] = test: Antibacterial activity against methicillin-resistant Staphylococcus aureus CCARM 3090 assessed as growth inhibition after 18 to 20 hrs by broth microdilution method; format: functional
# [8] = Hemolytic activity in human RBC after 1 hr; format: ADME, cell-based; conditions: erythrocyte
# Outline: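 Human erythrocytes are exposed to peptide, and HC10 is taken as the peptide concentration producing 10% hemolysis. If no hemolysis is detected at the top concentration tested, twice that maximum is used for the therapeutic index.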
# Staphylococcus aureus [9] = test: Antibacterial activity against methicillin-resistant Staphylococcus aureus CCARM 3089 assessed as growth inhibition after 18 to 20 hrs by broth microdilution method; format: functional
# Staphylococcus aureus [10] = test: Antibacterial activity against Staphylococcus aureus KCTC 1621 assessed as growth inhibition at 50 ug/ml preincubated with trypsin for 1 hr followed by 18 to 20 hrs incubation in bacterial culture by broth microdilution method; format: functional, organism-based
# Outline: (§3)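 Peptides are pretreated with trypsin, then residual antibacterial activity is measured by broth microdilution. Remaining intact peptide at each degradation time is followed separately by analytical RP-HPLC after trypsin treatment.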
# Escherichia coli [11] = test: Antibacterial activity against Escherichia coli KCTC 1682 assessed as growth inhibition at 50 ug/ml preincubated with trypsin for 1 hr followed by 18 to 20 hrs incubation in bacterial culture by broth microdilution method; format: functional, organism-based; outline: as §3
Compound,MIC (Staphylococcus aureus [1]),MIC [2],MIC (Pseudomonas aeruginosa),MIC (Escherichia coli [3]),Activity (Staphylococcus aureus [4]),Activity (Escherichia coli [5]),MIC (Staphylococcus aureus [6]),MIC (Staphylococcus aureus [7]),HC10 [8],MIC (Staphylococcus aureus [9]),growth inhibition (GI) (Staphylococcus aureus [10]),growth inhibition (GI) (Escherichia coli [11])
NC(=O)[C@H](CCCN=C(N)N)NC(=O)[C@H](Cc1c[nH]c2ccccc12)NC(=O)[C@H](CCCN=C(N)N)NC(=O)[C@@H](N)Cc1c[nH]c2ccccc12 (H-WRWR-NH2),45.6 µM,11.4 µM,45.6 µM,45.6 µM,,,,,,,,
CC[C@H](C)[C@H](NC(=O)[C@H](CCCCN)NC(=O)[C@H](CCC(=O)O)NC(=O)[C@H](CCCCN)NC(=O)[C@H](CO)NC(=O)[C@H](CCCCN)NC(=O)[C@H](CCCNC(=N)N)NC(=O)[C@H](Cc1ccccc1)NC(=O)[C@H](Cc1ccccc1)NC(=O)[C@H](CC(=O)O)NC(=O)CNC(=O)[C@H](CC(C)C)NC(=O)[C@@H](N)CC(C)C)C(=O)NCC(=O)N[C@@H](CCCCN)C(=O)N[C@@H](CCC(=O)O)C(=O)N[C@@H](Cc1ccccc1)C(=O)N[C@@H](CCCCN)C(=O)N[C@@H](CCCNC(=N)N)C(=O)N[C@H](C(=O)N[C@H](C(=O)N[C@@H](CCC(N)=O)C(=O)N[C@@H](CCCNC(=N)N)C(=O)N[C@H](C(=O)N[C@@H](CCCCN)C(=O)N[C@@H](CC(=O)O)C(=O)N[C@@H](Cc1ccccc1)C(=O)N[C@@H](CC(C)C)C(=O)N[C@@H](CCCNC(=N)N)C(=O)N[C@@H](CC(N)=O)C(=O)N[C@@H](CC(C)C)C(=O)N[C@H](C(=O)N1CCC[C@H]1C(=O)N[C@@H](CCCNC(=N)N)C(=O)N[C@H](C(=O)N[C@@H](CCC(=O)O)C(=O)N[C@@H](CO)C(=O)O)[C@@H](C)O)C(C)C)[C@@H](C)CC)C(C)C)[C@@H](C)CC [CATHELICIDIN],3.6 µM,14.2 µM,7.1 µM,7.1 µM,Active,Active,> 7.1 µM,> 7.1 µM,36.7 µM,> 7.1 µM,,
N=C(N)NCCC[C@H](NC(=O)[C@@H](N)Cc1c[n+](CCCC2CCCCC2)cn1CCCC1CCCCC1)C(N)=O,14.3 µM,14.3 µM,57.2 µM,> 114 µM,,,14.3 µM,28.6 µM,> 457.6 µM,14.3 µM,Active,Active
N=C(N)NCCC[C@H](NC(=O)[C@H](Cc1c[n+](CCCC2CCCCC2)cn1CCCC1CCCCC1)NC(=O)[C@@H](N)CCCNC(=N)N)C(N)=O,5.6 µM,5.6 µM,11.2 µM,5.6 µM,Active,Active,5.2 µM,5.2 µM,> 357.8 µM,5.2 µM,Active,Active
H-WRWRWR-NH2 [listing 1 of 2 here],7.7 µM,7.7 µM,15.3 µM,3.8 µM,,,,,,,,
NC(=O)[C@H](CCCN=C(N)N)NC(=O)[C@H](Cc1c[nH]c2ccccc12)NC(=O)[C@@H](N)CCCN=C(N)N (H-Arg-Trp-Arg-NH2),> 124 µM,> 124 µM,> 124 µM,> 124 µM,,,,,> 495.8 µM,,,
N=C(N)NCCC[C@H](NC(=O)[C@@H](N)CCCNC(=N)N)C(=O)N[C@@H](Cc1c[n+](CCCC2CCCCC2)cn1CCCC1CCCCC1)C(N)=O,5.6 µM,5.6 µM,11.2 µM,5.6 µM,,,5.6 µM,11.2 µM,> 358 µM,5.6 µM,Active,Active
N=C(N)NCCC[C@H](NC(=O)[C@H](Cc1cncn1CCCC1CCCCC1)NC(=O)[C@@H](N)CCCNC(=N)N)C(N)=O,13.5 µM,13.5 µM,108 µM,108 µM,,,54.1 µM,> 54.1 µM,> 432.9 µM,54.1 µM,inactive,inactive
H-WRWRWR-NH2 [listing 2 of 2 here],,,,,,,,,> 245.2 µM,,,
N=C(N)NCCC[C@H](NC(=O)[C@H](Cc1c[nH]c2ccccc12)NC(=O)[C@H](CCCNC(=N)N)NC(=O)[C@@H](N)Cc1c[nH]c2ccccc12)C(N)=O (H-WRWR-NH2),,,,,,,,,> 364.5 µM,,,
CC[C@H](C)[C@H](NC(=O)CN)C(=O)NCC(=O)N[C@@H](C)C(=O)N[C@H](C(=O)N[C@@H](CC(C)C)C(=O)N[C@@H](CCCCN)C(=O)N[C@H](C(=O)N[C@@H](CC(C)C)C(=O)N[C@H](C(=O)N[C@H](C(=O)NCC(=O)N[C@@H](CC(C)C)C(=O)N1CCC[C@H]1C(=O)N[C@@H](C)C(=O)N[C@@H](CC(C)C)C(=O)N[C@H](C(=O)N[C@@H](CO)C(=O)N[C@@H](Cc1c[nH]c2ccccc12)C(=O)N[C@H](C(=O)N[C@@H](CCCCN)C(=O)N[C@@H](CCCNC(=N)N)C(=O)N[C@@H](CCCCN)C(=O)N[C@@H](CCCNC(=N)N)C(=O)N[C@@H](CCC(N)=O)C(=O)N[C@@H](CCC(N)=O)C(N)=O)[C@@H](C)CC)[C@@H](C)CC)[C@@H](C)O)[C@@H](C)O)C(C)C)C(C)C,,,,,,,,,,,inactive,inactive
N=C(N)NCCC[C@H](NC(=O)[C@H](CCCNC(=N)N)NC(=O)[C@@H](N)Cc1c[n+](CCCC2CCCCC2)cn1CCCC1CCCCC1)C(N)=O,2.8 µM,2.8 µM,11.2 µM,5.6 µM,Active,Active,5.6 µM,5.6 µM,> 357.7 µM,5.6 µM,Active,Active
